Measurements reported in paper PMC11040699 (JACS Au, 2024).
Entries after “also recorded” stand apart in the source; their conditions may differ. Blank lines part the entries; values can stand above or below the molecule they belong to. Residues, ends and D or L forms follow the SMILES beside them. No end group written: not given here. *: point of attachment. Acetyl(9-fluorenyl) = O=C(CC1c2ccccc2-c2ccccc21)*

How the values were obtained:
[1] = system: endogenous hKlotho in HK-2 cell lysate; assay: Pull-down assay from HK-2 cell lysate; assay type: binding, human; details: for selectivity of pull-down by silver stain, HK-2 cell lysate: silver stain of eluents
Method in brief: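 HK-2 cells (Keratinocyte SFM with bovine pituitary extract and EGF; 37 °C, 5% CO2) were scraped and lysed in RIPA with protease inhibitors; 20% kept as input. 200 μg lysate: unlabelled competitor preincubated 15 min, then biotinylated probe 30 min RT. Streptavidin magnetic beads 20 min, PBS washes, 8 M urea elution 30 min. SDS-PAGE, then silver stain or KM2076 western (1:1000, 4 °C overnight; HRP anti-rat; chemiluminescence). Bands quantified by densitometry.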

[2] = biological target: T1, recombinant mouse α-Klotho (mKlotho) (Mus musculus, UniProt O35082); assay: Competition binding assay with BLI against immobilized Pep-10-Biotin, mKlotho
T1 sequence (O35082 35-960): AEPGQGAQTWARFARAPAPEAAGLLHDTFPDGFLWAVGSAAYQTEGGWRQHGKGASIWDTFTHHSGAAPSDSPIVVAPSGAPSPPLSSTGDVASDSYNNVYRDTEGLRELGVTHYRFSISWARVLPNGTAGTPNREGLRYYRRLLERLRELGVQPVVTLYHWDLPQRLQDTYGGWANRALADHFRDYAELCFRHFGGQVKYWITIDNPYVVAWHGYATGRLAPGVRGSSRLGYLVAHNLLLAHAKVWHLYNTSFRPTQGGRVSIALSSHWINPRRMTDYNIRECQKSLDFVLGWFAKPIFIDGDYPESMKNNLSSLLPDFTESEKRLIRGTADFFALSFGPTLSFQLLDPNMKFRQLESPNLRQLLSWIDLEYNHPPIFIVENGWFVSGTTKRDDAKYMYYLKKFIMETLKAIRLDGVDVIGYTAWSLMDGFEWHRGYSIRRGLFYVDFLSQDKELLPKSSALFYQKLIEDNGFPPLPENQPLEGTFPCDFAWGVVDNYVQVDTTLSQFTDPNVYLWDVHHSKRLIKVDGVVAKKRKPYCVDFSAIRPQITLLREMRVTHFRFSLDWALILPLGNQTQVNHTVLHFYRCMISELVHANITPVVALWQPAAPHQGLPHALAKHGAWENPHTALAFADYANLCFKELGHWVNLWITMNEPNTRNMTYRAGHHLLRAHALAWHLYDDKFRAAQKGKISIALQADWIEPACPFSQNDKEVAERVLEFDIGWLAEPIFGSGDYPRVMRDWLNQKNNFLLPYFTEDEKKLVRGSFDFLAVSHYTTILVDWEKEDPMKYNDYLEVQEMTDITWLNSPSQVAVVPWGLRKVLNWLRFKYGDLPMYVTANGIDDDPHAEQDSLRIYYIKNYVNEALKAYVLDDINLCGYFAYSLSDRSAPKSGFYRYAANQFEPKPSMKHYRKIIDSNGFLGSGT

[3] = biological target: recombinant mouse α-Klotho (mouse) (UniProt O35082); assay: BLI
Target sequence in this assay (O35082 35-1014): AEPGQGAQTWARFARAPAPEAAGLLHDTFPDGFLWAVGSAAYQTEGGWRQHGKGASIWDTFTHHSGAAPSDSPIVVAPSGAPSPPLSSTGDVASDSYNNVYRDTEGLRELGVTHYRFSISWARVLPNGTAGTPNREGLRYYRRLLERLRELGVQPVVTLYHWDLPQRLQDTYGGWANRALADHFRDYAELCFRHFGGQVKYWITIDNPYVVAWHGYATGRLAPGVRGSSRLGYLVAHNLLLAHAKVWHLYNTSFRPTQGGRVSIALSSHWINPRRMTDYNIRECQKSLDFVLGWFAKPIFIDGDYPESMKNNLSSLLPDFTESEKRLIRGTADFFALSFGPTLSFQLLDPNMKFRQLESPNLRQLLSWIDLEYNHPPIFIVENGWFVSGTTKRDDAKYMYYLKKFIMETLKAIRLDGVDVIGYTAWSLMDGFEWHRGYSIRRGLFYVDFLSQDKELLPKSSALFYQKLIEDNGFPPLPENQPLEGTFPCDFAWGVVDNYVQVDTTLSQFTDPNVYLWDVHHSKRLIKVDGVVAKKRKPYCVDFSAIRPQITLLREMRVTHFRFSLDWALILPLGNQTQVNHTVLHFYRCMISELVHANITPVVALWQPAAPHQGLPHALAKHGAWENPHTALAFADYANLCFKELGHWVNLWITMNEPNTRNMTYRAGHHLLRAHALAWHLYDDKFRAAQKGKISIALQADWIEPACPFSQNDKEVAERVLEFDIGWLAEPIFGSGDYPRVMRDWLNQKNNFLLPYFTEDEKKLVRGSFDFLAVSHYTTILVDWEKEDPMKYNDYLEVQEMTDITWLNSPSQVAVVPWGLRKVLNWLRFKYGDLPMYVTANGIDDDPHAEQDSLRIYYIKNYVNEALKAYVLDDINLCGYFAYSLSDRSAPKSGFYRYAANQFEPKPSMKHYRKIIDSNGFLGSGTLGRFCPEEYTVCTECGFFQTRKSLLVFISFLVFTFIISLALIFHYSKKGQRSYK

[4] = biological target: recombinant human α-Klotho (human) (UniProt Q9UEF7); assay: BLI
[5] = biological target: recombinant mouse α-Klotho (mouse) (UniProt O35082); assay: affinity selection-mass spectrometry

Sequence of recombinant human α-Klotho (human) (Q9UEF7 34-1012): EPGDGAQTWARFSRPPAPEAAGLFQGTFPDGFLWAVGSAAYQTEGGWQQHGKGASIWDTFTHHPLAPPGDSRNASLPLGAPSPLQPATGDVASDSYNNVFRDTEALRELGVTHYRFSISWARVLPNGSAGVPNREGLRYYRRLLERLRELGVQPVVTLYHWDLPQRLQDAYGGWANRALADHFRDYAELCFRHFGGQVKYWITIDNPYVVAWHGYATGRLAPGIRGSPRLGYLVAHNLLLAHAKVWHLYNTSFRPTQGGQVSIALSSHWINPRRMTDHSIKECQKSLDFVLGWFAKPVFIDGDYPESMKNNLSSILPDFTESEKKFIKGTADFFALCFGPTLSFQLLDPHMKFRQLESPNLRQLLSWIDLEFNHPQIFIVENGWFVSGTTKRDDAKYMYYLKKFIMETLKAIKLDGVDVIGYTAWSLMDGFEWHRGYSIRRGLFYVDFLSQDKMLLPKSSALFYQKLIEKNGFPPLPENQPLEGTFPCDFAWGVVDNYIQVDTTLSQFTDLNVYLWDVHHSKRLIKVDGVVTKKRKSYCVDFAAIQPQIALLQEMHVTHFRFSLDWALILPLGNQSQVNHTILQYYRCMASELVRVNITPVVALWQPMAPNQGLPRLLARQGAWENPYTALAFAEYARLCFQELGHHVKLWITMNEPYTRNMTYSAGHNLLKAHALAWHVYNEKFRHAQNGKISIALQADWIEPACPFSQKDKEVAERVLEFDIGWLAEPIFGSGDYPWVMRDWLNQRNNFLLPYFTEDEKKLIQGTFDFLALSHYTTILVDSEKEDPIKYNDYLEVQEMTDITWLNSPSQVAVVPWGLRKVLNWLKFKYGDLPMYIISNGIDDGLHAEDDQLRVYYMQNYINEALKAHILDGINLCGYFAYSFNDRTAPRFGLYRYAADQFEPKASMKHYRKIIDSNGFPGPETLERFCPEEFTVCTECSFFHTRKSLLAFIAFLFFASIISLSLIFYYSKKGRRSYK

Molecule: Biotin-PEG4-PMASDPLGVVRPRAM [Pep-10-Biotin]
selectivity of pull-down by silver stain, HK-2 cell lysate ([1]; 50 nM of biotinylated peptides): not enriched | selectivity of pull-down by silver stain, HK-2 cell lysate ([1]; legend of Figure 4D, 200 nM printed, n = 2): not able to enrich Klotho | Klotho enrichment in pulled-down fraction, HK-2 cell lysate ([1]; western blot, probe at 2 μM, n = 2): minor enrichment; also recorded: moderately enriched

Molecule: CSCC[C@H](NC(=O)[C@H](CCCNC(=N)N)NC(=O)[C@H](C)NC(=O)[C@H](CCCNC(=N)N)NC(=O)[C@@H]1CCCN1C(=O)[C@H](CCCNC(=N)N)NC(=O)[C@@H](NC(=O)[C@@H](NC(=O)CNC(=O)[C@H](CC(C)C)NC(=O)[C@@H]1CCCN1C(=O)[C@H](CC(=O)O)NC(=O)[C@H](CO)NC(=O)[C@H](C)NC(=O)[C@H](CCSC)NC(=O)[C@@H]1CCCN1C(=O)CC1c2ccccc2-c2ccccc21)C(C)C)C(C)C)C(N)=O [K1] ({Acetyl(9-fluorenyl)}-PMASDPLGVVRPRARM-NH2)
fold change of competition KD relative to Pep-10 [2]: 89 fold

Kd [3]: 66 nM
Molecule: fluorenyl-PMASDPLGVVRPRARM [K1]

Kd [4]: 151 nM
B1: fibroblast growth factor 23 (ligand)
chain: YPNASPLLGSSWGGLIHLYTATARNSYHLQIHKNGHVDGAPHQTIYSALMIRSEDAGFVVITGVMSRRYLCMDFRGNIFGSHYFDPENCRFQHQTLENGYDVYHSPQYHFLVSLGRAKRAFLPGMNPPPYSQFLSRRNEIPLIHFNTPIPRRHTRSAEDDSERDPLNVLKPRARMTPAPASCSQELPSAEDNSPMASDPLGVVRGGRVNTHAGGTGPEGCRPFAKFI

Kd [3]: 5900 nM
Molecule: PMASDPLGVVRPRARM [Pep-10]

Kd [3]: 19 nM
Molecule: fluorenyl-ASDPLGVVRGRA [K12]

Kd [3]: 15 nM
Molecule: fluorenyl-PMASDPLGVVRARARM [K1 P12A]

Kd [3]: 9 nM
Molecule: fluorenyl-ASDPLGVVRGRAR (not fully specified (C-terminus)) [K17]

recovery yield [5]: 0.5% | Kd [3]: 139 nM
Molecule: fluorenyl-ASDPLGVVRPRA [K4]
